Source: PubChem
In the library only some 2% were active in any assay of this set; here they are far more common.
CAL PDZ FP-1: CAL PDZ peptide-binding inhibitors, primary screen, biochemical, fluorescence polarization, Cer-tagged CAL PDZ, HTS; Golgi-associated PDZ and coiled-coil motif-containing protein (Homo sapiens), Q9HD26; inhibition, % at 20 µM; purified CAL PDZ, TMR-peptide fluorescence polarization, 1 h; hit rate 0.02% among 330,000;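 active = highest replicate inhibition of at least 40%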
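Assay system – tagged CAL PDZ protein CerCALP, purified · Timing – 1 h at RT · Compound – single point, 20 µM · Measured by – fluorescence polarization from S- and P-plane intensities, G-factor corrected · Evaluation – inhibition from polarization loss · Probe or stimulus – TMR reporter peptide T*-PRC34 · Buffer or medium – pH 7.4 phosphate-saline buffer, reducing agent, detergent, IgG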
NTR1 agonist: agonists of human NTR1, primary screen, imaging, U2OS cells, beta-arrestin-GFP, high content; activation, % at 20 µM; AID 493036, 2011; NTR1-U2OS beta-arrestin-GFP spot imaging, agonist mode; hit rate 0.17% among 330,000;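 active = activation at or above 40% of the spot to cytoplasm intensity ratio, with at least 20 cells analyzed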
CAL PDZ FP-2: untagged CAL PDZ binding inhibitors, primary screen, biochemical, fluorescence polarization, HTS; hit rate 0.92% among 300,000; Golgi-associated PDZ and coiled-coil motif-containing protein (Homo sapiens), Q9HD26; inhibition, % at 24.9 µM; purified CAL PDZ, TMR-peptide fluorescence polarization, 1 h;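 active = mean inhibition of at least 30% with at least half of replicates also reaching 30%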
PKA-R2B act: activators of PKA-R2B holoenzyme, primary screen, biochemical, fluorescence polarization, Cy5-IP20, human | hit rate 0.079% among 340,000 | activation, % at 11.4 µM | AID 504700, 2011 | PKA-R2B holoenzyme dissociation; R2B truncated from residue 108, S112A mutant; 0% DMSO only, 100% 113 µM cGMP | cAMP-dependent protein kinase catalytic subunit beta (Homo sapiens) + cAMP-dependent …;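 active = activation above a cutoff set at the mean over all compounds plus 3 SD, cut at about 18% in these data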;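 note: higher means more holoenzyme dissociation and a rise in polarization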
Target sequence (P31323 whole entry, looked up, other chains not shown, the tested form may be a part): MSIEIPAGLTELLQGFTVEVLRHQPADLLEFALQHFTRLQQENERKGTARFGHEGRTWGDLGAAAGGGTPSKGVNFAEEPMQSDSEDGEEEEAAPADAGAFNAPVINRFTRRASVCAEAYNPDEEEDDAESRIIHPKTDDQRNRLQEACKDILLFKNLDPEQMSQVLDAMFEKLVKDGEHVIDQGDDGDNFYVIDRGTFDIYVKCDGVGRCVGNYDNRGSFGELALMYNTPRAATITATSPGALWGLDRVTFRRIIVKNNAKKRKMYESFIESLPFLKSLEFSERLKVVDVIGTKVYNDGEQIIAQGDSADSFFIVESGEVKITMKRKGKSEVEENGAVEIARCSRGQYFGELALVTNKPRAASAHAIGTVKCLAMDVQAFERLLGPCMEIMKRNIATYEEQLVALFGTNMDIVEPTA
PKA-R1A act: activators of PKA-R1A holoenzyme, primary screen, biochemical, fluorescence polarization, Cy5-IP20, bovine R1A, mouse PKAc. cAMP-dependent protein kinase type I-alpha regulatory subunit (Bos taurus) + …. AID 504707, 2011. activation, % at 11.4 µM. hit rate 0.083% among 340,000. PKA-R1A dissociation; scaled: DMSO 0%, 113 µM cGMP 100%;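 active = percent activation above the mean of all tested compounds plus 3 SD, cut at about 19% in these data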;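 note: higher means more PKAc released from R1A so a rise in polarization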
dFosB activator: activators of delta FosB homodimer, primary screen, biochemical, fluorescence polarization, TAMRA-CDK5 oligo, single point; Protein FosB (Mus musculus), P13346; purified delta FosB; percent of positive-control signal above neutral wells; activation, % at 25 µM; hit rate 0.99% among 340,000;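 active = mean activation above about 17%, with every replicate also reaching it, limit read from the data, passing the limit was not always enough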
Hits are given with their value; - = inactive; . = not tested or not shown.

SMILES | CAL PDZ FP-1 | NTR1 agonist | CAL PDZ FP-2 | PKA-R2B act | PKA-R1A act | dFosB activator
Cc1c2ccncc2cc2c1[nH]c1ccccc12 | - | . | . | - | - | 78
CCN(CC)S(=O)(=O)c1ccc(N2CCOCC2)c(NC(=O)C2CCCC2)c1 | - | - | - | - | - | -
Cc1cc2c(NC3CCCCC3)ncnc2s1 | - | - | - | - | - | -
N=C1SCC(=O)N1c1ncc(Cc2ccccc2Cl)s1 | - | . | 30 | - | - | -
O=C(O)c1ccc(Cl)c(S(=O)(=O)NCC2CCCO2)c1 (centres undefined) | - | - | - | - | - | -
COc1cc(/C=N/Nc2nc(C)cc(C)n2)ccc1OC(=O)c1ccco1 | - | - | - | - | - | -
CCOC(=O)c1cccc(N2CC3CNC(=O)C2(C(=O)OC)N3C)c1 (centres undefined) | - | - | - | - | - | -
Cc1ccc(NC(=S)N(CCN2CCOCC2)Cc2cc3cc4c(cc3[nH]c2=O)OCCO4)cc1 | - | - | - | - | - | -
CC(=O)c1cccc(NC(=O)c2cccc(N3C(=O)c4ccccc4C3=O)c2)c1 | - | - | . | - | - | 31
Cc1ccc(NC(=O)CCn2c(=O)oc3ccccc32)c(C)c1 | - | - | 48 | - | - | -
CC(C)(C)OC(=O)CC[C@@H](C(=O)NCCCCCCCCCCC(=O)N1CCN(C(=O)OC(C)(C)C)CC1)n1cc(CCCCCNC(=O)OC(C)(C)C)nn1 | - | - | - | - | - | -
COc1ccccc1NS(=O)(=O)c1cccc(C(=O)N/N=C/c2ccc([N+](=O)[O-])o2)c1 | - | - | - | - | - | -
CCOc1ccc(S(=O)(=O)N2CCC(C(=O)OC(C)C(=O)N3CCOCC3)CC2)cc1 (centres undefined) | - | - | - | - | - | -
Cc1nn(CCOc2cccc(Br)c2)c(C)c1[N+](=O)[O-] | - | - | 58.7 | - | - | -
COCCNC(=O)c1ccc(S(=O)(=O)N2CCCc3ccccc32)cc1 | - | - | 59.0 | - | - | -
CC(C)(C)OC(=O)NCCCCCc1cn([C@@H](CO)C(=O)NCCCCCCCCCCC(=O)N2CCN(C(=O)OC(C)(C)C)CC2)nn1 | - | 82 | - | - | - | -
Cc1ccccc1NC(=O)Cn1c(=O)oc2ccccc21 | - | - | - | - | - | -
CCCCn1c(N)c(N(CCOC)C(=O)COC(=O)CCOc2ccccc2)c(=O)[nH]c1=O | - | - | - | - | - | -
Cc1cccc(N2NC(=O)/C(=C/c3ccc(-c4ccc(Cl)c(C(=O)O)c4)o3)C2=O)c1 | - | . | 97 | - | - | -
Cc1ccc(/C(N)=N/OC(=O)c2cccs2)cc1 | - | - | - | - | - | -
Cc1cc(C(=O)NNC(=O)c2ccc(C(F)(F)F)cc2)no1 | - | - | 59.6 | - | - | -
O=C(NCCCN1CCOCC1)c1ccc(CS(=O)(=O)c2c(Cl)cccc2Cl)o1 | - | - | . | - | - | -
CC(C)(Oc1ccc(Cl)cc1)C(=O)NCc1ccc(S(N)(=O)=O)cc1 | - | - | 77 | - | - | -
O=C(NCc1ccccn1)c1cn(Cc2ccccc2)nn1 | . | - | 105 | - | - | -
CCCc1nnc(SCC(=O)Nc2nnc(CC)s2)n1CC1CCCO1 (centres undefined) | - | - | - | - | - | -
SMILES | CAL PDZ FP-1 | NTR1 agonist | CAL PDZ FP-2 | PKA-R2B act | PKA-R1A act | dFosB activator
CCN(C(=O)CCc1ccccc1)C1CCCCC1 | - | - | 64 | - | - | -
O=C(C1CC(=O)N(c2ccc3c(c2)OCCO3)C1)N1CCN(Cc2ccccc2F)CC1 (centres undefined) | - | - | - | - | - | -
Cc1cc(C(=O)O)ccc1N=Cc1c(O)ccc2ccccc12 | - | - | - | - | - | -
COc1ccc(CCNC(=O)Cn2c(-c3nonc3N)nc3ccccc32)cc1OC | . | - | 40 | - | - | -
Cc1cccc(/C=C2/Sc3ccc(C(=O)NCCCN4CCOCC4)cc3NC2=O)c1 | - | - | - | - | - | 33
CN(Cc1ccc(Br)s1)C(=O)CNC(=O)c1ccc2c(c1)OCO2 | - | - | - | - | - | -
O=C(NC1CCCN(Cc2ccc(Cl)cc2)C1)c1cccc(N2CCCC2=O)c1 (centres undefined) | 139.3 | - | - | - | - | -
c1cc2ccc3ccc(CN4CCOCC4)c4ccc(c1)c2c34 | - | - | - | - | - | 31
Cc1cccc(NC(=O)C2(c3ccccc3)CCOCC2)c1 | . | - | - | - | - | -
O=C(COC(=O)c1cc(S(=O)(=O)Nc2ccccc2Cl)ccc1O)Nc1ccc(F)c(F)c1F | - | - | - | - | - | 25
O=Cc1ccc2ccc3cccnc3c2n1 | - | - | 55 | - | - | -
Cc1ccccc1-n1ncc2c1CC(C)(C)CC2NC(=O)CCC(F)(F)F (centres undefined) | - | - | - | - | - | -
NC(=NC(=O)c1ccccc1)N1CCN(C(c2ccccc2)c2ccccc2)CC1 | - | - | 89.4 | - | - | -
O=C(NCc1ccccc1Cl)C1CCCN(S(=O)(=O)c2cccc3nonc23)C1 (centres undefined) | - | - | - | - | - | 39
O=C(CN1C(=O)NC2(CCCCCC2)C1=O)Nc1ccc(Br)cc1Br | - | - | - | - | - | -
O=C(NCCN1CCOCC1)c1ccc(CS(=O)(=O)c2c(Cl)cccc2Cl)o1 | - | - | 32 | - | - | -
NC(=O)CC1C(=O)N(c2ccc(Cl)cc2)C(=S)N1NC(=O)c1cccc(F)c1 (centres undefined) | . | - | 62 | - | - | -
CC(=O)CSc1nc2c(c(=O)[nH]c(=O)n2C)n1Cc1cccc(Br)c1 | - | - | 57 | - | - | -
O=C(Cn1ccc(=O)[nH]c1=O)Nc1nccs1 | . | . | . | - | - | .
CNC(=O)COC(=O)c1cc(-c2ccco2)nc2ccccc12 | - | - | 47 | - | - | -
COc1ccc(NC(=O)[C@@H]2CCCN2C(=O)c2cccs2)cc1S(=O)(=O)N1CCCCC1 | - | - | - | - | - | -
CC(C)CCCCCCCCCCCCC(=O)NCC(=O)NC1C(C)OC(Nc2ncnc3nc[nH]c23)C(O)C1O (centres undefined) | - | . | - | - | - | 67.6
Cc1cc(Cl)ccc1N(CC(=O)NCCSCc1ccco1)S(C)(=O)=O | - | - | 99 | - | - | -
O=c1ccc2cc3c([nH]c4ccc(Br)cc43)oc-2c1O | 48 | - | - | - | - | -
COc1ccc(NS(=O)(=O)c2c(C)cc(C)cc2C)cc1 | - | - | - | - | - | -
